Source: PubChem (The Scripps Research Institute Molecular Screening Center)
PAFAH1B2 inh: PAFAH1B2 (human) inhibition; inhibition, % at 3.39 µM; P68402; 340,000 tested, 1.2% active; AID 492953; recombinant PAFAH1B2, FP-rhodamine activity probe, fluorescence polarization;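 active = inhibition above the mean of all tested compounds plus 3 SD, cut at about 24% in these data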;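 also: 0% = enzyme with DMSO and 100% = wells lacking PAFAH1B2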
IMP-1 inhibitor: blocks Pseudomonas aeruginosa IMP-1 metallo-beta-lactamase. purified IMP-1, nitrocefin hydrolysis, epi-absorbance fluorescence. inhibition, % at 5.6 µM. 290,000 tested, 0.45% active. AID 1556;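 active = inhibition above the mean plus 3 SD of all compounds in the same screening run, cut at about 4.5% in these data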;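 also: 0% = IMP-1 with DMSO and 100% = DMSO wells lacking enzyme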
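system = purified recombinant IMP-1 beta-lactamase | amount = 0.2 nM IMP-1, as dispensed | medium = HEPES buffer pH 7.1 with ZnSO4 and Brij 35 | times = 25 °C, 15 min preincubation, 25 min reaction | detection = plate fluorescence quenching by hydrolysis product, ex 480/em 530 nm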
PAFAH1B3 FP inh: blocks human PAF acetylhydrolase 1B catalytic subunit 3; Q15102; recombinant PAFAH1B3, FP-rhodamine probe, fluorescence polarization; inhibition, % at 3.39 µM; 340,000 tested, 0.28% active;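 active = inhibition above the screen-wide average of all tested compounds plus 3 SD, cut at about 25% in these data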;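 also: 0% = enzyme with DMSO only and 100% = wells lacking PAFAH1B3 protein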
VIM-2 inh: inhibitors of Pseudomonas aeruginosa VIM-2 metallo-beta-lactamase. 290,000 tested, 0.89% active. inhibition, % at 5.6 µM. purified VIM-2, nitrocefin hydrolysis, epi-absorbance fluorescence;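 active = inhibition above the mean of all tested compounds plus 3 SD, cutoff set per screening run, cut at about 7.5% in these data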;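 also: red hydrolysis product quenches plate fluorescence so inhibitors raise well fluorescence; 0% = enzyme with DMSO and 100% = DMSO without enzyme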
pPAFAH inh: inhibitors of human plasma PAF acetylhydrolase (pPAFAH) | 330,000 tested, 1.5% active | inhibition, % at 3.39 µM | Q13093 | recombinant pPAFAH, FP-rhodamine probe fluorescence polarization | AID 463082;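 active = inhibition above the mean inhibition across the screen plus 3 SD, cut at about 25% in these data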;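 also: inhibitors block binding of the rhodamine activity-based probe so polarization drops; 0% = enzyme with DMSO and 100% = wells lacking pPAFAH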
Target sequence (Q13093 whole entry, looked up): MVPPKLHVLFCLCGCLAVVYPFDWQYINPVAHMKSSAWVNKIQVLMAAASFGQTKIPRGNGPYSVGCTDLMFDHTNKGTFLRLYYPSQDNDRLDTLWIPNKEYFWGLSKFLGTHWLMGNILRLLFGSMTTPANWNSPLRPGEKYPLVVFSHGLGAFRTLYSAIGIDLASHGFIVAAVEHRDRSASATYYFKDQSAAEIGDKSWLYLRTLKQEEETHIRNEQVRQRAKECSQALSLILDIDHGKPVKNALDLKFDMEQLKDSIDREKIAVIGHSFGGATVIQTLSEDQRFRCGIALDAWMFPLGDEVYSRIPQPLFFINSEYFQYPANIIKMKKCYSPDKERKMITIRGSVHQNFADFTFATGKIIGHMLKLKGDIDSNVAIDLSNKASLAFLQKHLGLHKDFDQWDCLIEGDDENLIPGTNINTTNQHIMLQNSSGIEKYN
PAFAH2 inh: inhibitors of human PAFAH2 | Q99487 | recombinant PAFAH2, FP-rhodamine activity probe, fluorescence polarization | inhibition, % at 3.39 µM | 340,000 tested, 0.99% active | AID 492956;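 active = inhibition above the mean over all tested compounds plus 3 SD, cut at about 30% in these data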;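 also: inhibitors block probe labeling of enzyme so polarization drops; 0% = enzyme with DMSO and 100% = wells lacking PAFAH2 protein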
* = called active by the depositor; / = not tested or not shown. Shown are actives, neighbours in structure and some others; about 3.6% of the full set was active somewhere.

SMILES	PAFAH1B2 inh	IMP-1 inhibitor	PAFAH1B3 FP inh	VIM-2 inh	pPAFAH inh	PAFAH2 inh
N#Cc1c(NC(=O)c2ccco2)sc2c1CCC2	11	-1	4	0	30*	-50
Cc1cccc(C)c1OCC(=O)Nc1oc(-c2ccccc2)c(-c2ccccc2)c1C#N	-2	-2	3	-2	-5	-20
CN(C)c1ccc(N/C=C/C(=O)c2ccco2)cc1	2	3	-3	0	28*	1
CCCc1nnc(SCC(=O)NC2CCCC2)n1CCOC	4	-1	3	-4	2	3
O=C(NCc1ccc(Cl)cc1)C(=O)NCC1OCCN1S(=O)(=O)c1cc(F)ccc1F (configuration not stated)	30*	-3	0	-3	11	3
c1ccc(CNc2ccccn2)cc1	2	-2	13	-3	-4	-2
COc1ccc(C/C(=N\OC(C)=O)c2ccc(OC)cc2)cc1	30*	-2	1	1	2	2
Cc1cc2cc(CNC(=O)c3ccc(S(=O)(=O)N4CCCCC4)cc3)ccc2n1C	-4	-3	-2	-4	31*	-8
O=C(CCNS(=O)(=O)c1ccccc1)OCc1nnc(-c2ccccc2)o1	2	/	3	/	30*	2
c1ccc(-c2nn3cnnc3c3ccccc23)cc1	0	-2	8	11*	0	2
CC1(C)Cc2c(c(N3CCCCC3)[nH]c(=S)c2C#N)CS1	5	8.2*	-3	-5	/	3
CNC(=O)c1cc(C(=O)c2ccc(Cl)cc2)c(Br)[nH]1	37*	-3	2	-3	1	-1
CC1(C)Cc2c(c(-c3ccco3)nc3sc4c(NCCCO)ncnc4c23)CO1	2	9.3*	6	1	-1	-7
O=C(c1ccccc1C(=O)N1CCN(c2ccccc2)CC1)N1CCN(c2ccccc2)CC1	-2	-3	4	-1	3	-4
O=C(COC(=O)C1(c2ccc(F)cc2)CCCC1)N1CCN(C(=O)c2ccco2)CC1	33*	-3	11	-3	3	5
Cc1nc2c(C(=O)NCCC3=CCCCC3)c[nH]n2c(=O)c1Cl	12	1	15	2	28*	9
O=C(/C=C/c1ccco1)N(c1ccccn1)c1ccccn1	7	-1	10	-1	33*	23
CC(=O)c1ccc(S(=O)(=O)NCCc2cn3ccc(C)cc3n2)cc1	5	-2	4	2	8	2
Cc1ccc(NC(=O)C(=O)Nc2ccc(C)cn2)nc1	3	0	8	0	0	1
CC(NC(=O)c1ccc([N+](=O)[O-])o1)C12CC3CC(CC(C3)C1)C2 (configuration not stated)	39*	1	11	1	0	16
CC(=O)N1c2ccc(S(=O)(=O)N(C)CC(=O)Nc3ccccc3C)cc2CC1C (configuration not stated)	-3	4.8*	1	-4	1	1
C=C(C(=O)O)C1CCC2(C)CCCC(C)(O)C2C1 (configuration not stated)	29*	/	6	/	2	3
Cn1nc(-c2ccc(C(=O)NCC3CCCO3)cc2)c2ccccc2c1=O (configuration not stated)	2	-2	-7	2	4	-2
COc1ccc(/C=C2\SC(N3CCCCC3)=NC2=O)cc1OC	3	-2	6	0	7	-6
N#Cc1c(NCCCO)nc(-c2ccco2)c2c1CCCC2	0	-1	-3	1	4	-1
SMILES	PAFAH1B2 inh	IMP-1 inhibitor	PAFAH1B3 FP inh	VIM-2 inh	pPAFAH inh	PAFAH2 inh
COc1ccc(NC(=O)CS(=O)(=O)c2cn(CC(=O)N3CCCC3)c3ccccc23)c(OC)c1	-6	-2	9	-2	5	2
NC(=O)c1cnn2c(C(F)(F)F)cc(-c3ccccc3)nc12	-2	-2	-3	1	8	0
CCN1C(=NCc2ccco2)N[C@@H](c2cccc(F)c2)C(C(=O)OC)=C1C	0	-4	9	-1	-7	-1
CC(C)C(=O)Nc1cccc(-c2cnc3ccccc3n2)c1	-1	-4	-1	-3	2	3
COC(=O)c1cc(NC(=O)c2cccc(C(F)(F)F)c2)c(=O)oc1C	1	-4	4	-1	6	8
c1ccc(-c2cc(NCCN3CCCCC3)c3ccccc3n2)cc1	2	-4	6	0	3	-2
CCN(CC(=O)Nc1ccc(NC(C)=O)cc1)C(=O)c1ccc(=O)n(C)n1	3	/	1	/	1	0
Oc1ccc(/C=N/N(c2ccccc2)c2ccccc2)c(O)c1O	4	-4	-5	-5	69*	9
O=C(c1ccc(CS(=O)(=O)Cc2ccc(Cl)cc2)o1)N1CCCC1	1	-4	6	0	26*	8
C=CCNC(=O)/C=C/c1cccs1	7	-3	1	-1	2	8
O=C1c2cccnc2C(=O)N1CO	0	-2	-6	-1	5	0
COc1cccc(/C=C2\SC(=S)N(CCC(=O)NC3C=CS(=O)(=O)C3)C2=O)c1 (configuration not stated)	-2	8.2*	-3	0	3	2
Cc1ccc(S(=O)(=O)N2CCOCC2)cc1C(=O)NCCc1ccc(Cl)cc1	30*	/	7	/	1	0
COc1ccc(OC)c(NC(=O)CCn2ccnc2)c1	7	-4	4	-4	7	4
O=C(NNC(=O)C12CC3CC(CC(O)(C3)C1)C2)c1csc(N2CCOCC2)n1	-5	-2	-1	0	6	3
CCOC(=O)c1c(C)n(C)c2ccc(OCC(O)CN3CCC(C)CC3)cc12 (configuration not stated)	5	-2	0	7.9*	8	2
COc1ccc(N2C(=O)[C@@H]3[C@H](C2=O)[C@H]2c4ccccc4C=CN2[C@@H]3C(=O)Nc2ccccc2)cc1	9	42*	8	1	4	6
CCOC(=O)C1CCCN(C(=O)C2COc3ccccc3O2)C1 (configuration not stated)	5	/	8	/	/	3
CCN(CC)c1ccc(/C=C/c2cc(-c3ccccc3)c3ccccc3n2)cc1	-2	0	4	0	25*	-5
O=C(C[C@@H]1C/C=C\C[C@@H](Cc2ccc(F)cc2)C(=O)OC[C@@H](Cc2c[nH]c3ccccc23)NC1=O)NCCO	21	/	6	/	25*	3
Cc1nc(S/C(=C/c2ccc(-c3ccc(C(=O)O)cc3)o2)C(=O)O)n[nH]1	1	-4	20	6	33*	14
